As a reminder, the microsomal CLint is a measure of how fast metabolising enzymes remove a compound, apart from limits set by blood flow. Broadly, the Ki is the equilibrium dissociation constant of an inhibitor or competing ligand from its target.

Each structure is given as a SMILES string.

This is an account of results in ChEMBL document CHEMBL4351001, “2-Aminoimidazole-based antagonists of the 5-HT6 receptor - A new concept in aminergic GPCR ligand design” (Eur J Med Chem, 2019).

Series [1] can be described thus: in vitro. Particulars: rat; call rule not given here.
Series [2] concerns the target 5-hydroxytryptamine receptor 2A (Homo sapiens, UniProt P28223). The experiment in a line: Displacement of [3H]ketanserin from human 5HT2A receptor expressed in CHOK1 cells incubated for 1 hr by liquid scintillation counter method. The format is cell-based. (In general: Displacement assays read how much labelled ligand stays bound in the presence of the test substance.)

A short description of series [3]: Solubility of compound in water. The format is physicochemical. The conditions noted are these: buffer.
Series [4] addresses T1, 5-hydroxytryptamine receptor 1A (Homo sapiens, UniProt P08908).
T1 sequence (P08908 whole entry): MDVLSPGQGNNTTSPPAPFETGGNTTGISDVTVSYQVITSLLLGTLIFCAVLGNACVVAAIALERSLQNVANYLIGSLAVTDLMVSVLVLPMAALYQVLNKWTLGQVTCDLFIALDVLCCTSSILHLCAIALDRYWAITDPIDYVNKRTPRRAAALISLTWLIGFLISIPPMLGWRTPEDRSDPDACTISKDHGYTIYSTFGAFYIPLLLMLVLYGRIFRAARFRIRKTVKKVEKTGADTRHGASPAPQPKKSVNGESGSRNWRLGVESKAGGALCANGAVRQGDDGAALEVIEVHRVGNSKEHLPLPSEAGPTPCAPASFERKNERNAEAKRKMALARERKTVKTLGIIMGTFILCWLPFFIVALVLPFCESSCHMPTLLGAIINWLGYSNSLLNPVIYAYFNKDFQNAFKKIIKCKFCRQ
The experiment in a line: Displacement of [3H]-8-OH-DPAT from human 5HT1A receptor expressed in HEK293 cells incubated for 1 hr by liquid scintillation counter method. The format is cell-based. Summed up: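 HEK293 cells stably expressing human 5-HT1AR; membranes in 50 mM Tris–HCl, 0.1 mM EDTA, 4 mM MgCl2, 10 μM pargyline, 0.1% ascorbate; incubated 1 h at room temperature, then filtered. Nonspecific binding defined with 10 μM 5-HT.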

Series [5] deals with D(2) dopamine receptor (Homo sapiens, UniProt P14416). The experiment in a line: Displacement of [3H]-methylspiperone from human D2 long receptor expressed in HEK293 cells measured after 1 hr by liquid scintillation counter method. It is filed as cell-based. Put shortly:
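HEK293 membranes stably expressing human D2L receptor, incubated 1 h at 37°C, then filtered and retained radioactivity counted; (+)-butaclamol 1 μM defines nonspecific binding. Tested in triplicate at 7–8 concentrations (10⁻¹¹–10⁻⁴ M); Ki via Cheng-Prusoff, averaged over at least two independent experiments.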

The target in series [6] is 5-hydroxytryptamine receptor 6 (Homo sapiens, UniProt P50406). Nature of the series: Displacement of [3H]LSD from human 5HT6 receptor expressed in HEK293 cells measured after 1 hr by liquid scintillation counter method. It is filed as cell-based.
Chain of 5-hydroxytryptamine receptor 6 (P50406 whole entry): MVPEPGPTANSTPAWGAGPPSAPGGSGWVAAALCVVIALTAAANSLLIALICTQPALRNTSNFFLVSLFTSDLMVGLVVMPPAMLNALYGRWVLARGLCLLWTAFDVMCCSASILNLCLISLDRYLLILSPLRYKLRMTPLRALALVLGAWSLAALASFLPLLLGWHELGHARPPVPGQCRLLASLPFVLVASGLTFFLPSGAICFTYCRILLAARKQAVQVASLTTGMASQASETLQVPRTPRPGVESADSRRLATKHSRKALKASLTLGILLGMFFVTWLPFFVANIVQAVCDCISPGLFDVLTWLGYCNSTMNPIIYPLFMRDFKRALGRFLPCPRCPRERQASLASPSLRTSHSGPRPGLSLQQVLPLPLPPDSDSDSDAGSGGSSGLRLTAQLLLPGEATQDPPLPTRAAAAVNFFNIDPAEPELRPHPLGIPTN
In series [7] the target is 5-hydroxytryptamine receptor 7 (Homo sapiens, UniProt P34969). The experiment in a line: Displacement of [3H]-5-CT from human 5HT7 receptor expressed in HEK293 cells measured after 1 hr by liquid scintillation counter method. It is filed as cell-based.
Chain of 5-hydroxytryptamine receptor 7 (P34969 whole entry): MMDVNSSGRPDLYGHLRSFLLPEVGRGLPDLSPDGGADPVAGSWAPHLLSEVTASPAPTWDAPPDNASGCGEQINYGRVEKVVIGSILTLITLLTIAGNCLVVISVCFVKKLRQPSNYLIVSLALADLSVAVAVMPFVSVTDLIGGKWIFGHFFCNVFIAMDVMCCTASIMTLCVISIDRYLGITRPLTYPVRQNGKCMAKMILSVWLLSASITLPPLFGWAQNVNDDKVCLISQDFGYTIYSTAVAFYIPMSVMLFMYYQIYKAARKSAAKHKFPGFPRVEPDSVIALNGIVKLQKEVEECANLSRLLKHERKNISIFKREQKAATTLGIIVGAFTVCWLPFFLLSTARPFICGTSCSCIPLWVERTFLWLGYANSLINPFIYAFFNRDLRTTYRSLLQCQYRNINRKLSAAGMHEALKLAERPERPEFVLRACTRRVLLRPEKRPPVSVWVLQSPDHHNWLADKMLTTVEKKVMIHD

Chain of 5-hydroxytryptamine receptor 2A (P28223 whole entry): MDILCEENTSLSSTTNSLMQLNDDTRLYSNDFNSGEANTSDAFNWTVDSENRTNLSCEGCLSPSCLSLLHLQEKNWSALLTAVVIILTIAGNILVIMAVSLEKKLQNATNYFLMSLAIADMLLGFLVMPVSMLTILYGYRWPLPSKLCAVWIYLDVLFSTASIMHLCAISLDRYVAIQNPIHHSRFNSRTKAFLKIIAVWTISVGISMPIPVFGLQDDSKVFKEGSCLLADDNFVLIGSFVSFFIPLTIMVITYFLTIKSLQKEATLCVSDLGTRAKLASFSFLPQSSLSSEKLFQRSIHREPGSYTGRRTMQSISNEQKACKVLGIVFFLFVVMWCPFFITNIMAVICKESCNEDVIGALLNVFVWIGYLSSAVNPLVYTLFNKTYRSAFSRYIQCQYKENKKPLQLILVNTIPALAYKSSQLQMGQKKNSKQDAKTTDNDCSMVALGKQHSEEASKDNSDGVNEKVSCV
Chain of D(2) dopamine receptor (P14416 whole entry): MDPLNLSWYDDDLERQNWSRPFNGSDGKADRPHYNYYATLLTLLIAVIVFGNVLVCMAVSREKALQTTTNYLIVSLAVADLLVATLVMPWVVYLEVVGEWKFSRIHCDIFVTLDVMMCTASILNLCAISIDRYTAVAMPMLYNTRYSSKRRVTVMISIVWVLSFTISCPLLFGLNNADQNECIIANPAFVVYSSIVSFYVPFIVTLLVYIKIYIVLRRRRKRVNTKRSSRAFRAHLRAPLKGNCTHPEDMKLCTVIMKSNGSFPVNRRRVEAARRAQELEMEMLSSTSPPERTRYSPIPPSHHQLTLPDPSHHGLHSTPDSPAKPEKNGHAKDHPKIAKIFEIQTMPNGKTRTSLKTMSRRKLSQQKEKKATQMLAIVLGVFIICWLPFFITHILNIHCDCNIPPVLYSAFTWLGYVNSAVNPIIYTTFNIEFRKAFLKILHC

As to `Fc1ccc2c(CCNCc3cccc(OCC(F)(F)C(F)F)c3)c[nH]c2c1` [IDALOPIRDINE], the intrinsic metabolic clearance (microsomal CLint) in series [1] (microsomes) was found to be 99.3 µL/min/mg.

Turning to `COc1ccc2c(c1)c(-c1[nH]c(NC(C)=O)nc1C)cn2S(=O)(=O)c1cccc2ccccc12`, the Ki in series [2] (read-out: Ki) is over 10 µM. In series [3], the solubility entry was “Insoluble”.

Regarding `CCc1nc(NC(C)=O)[nH]c1-c1cn(S(=O)(=O)c2ccccc2)c2ccccc12`, in series [2] (read-out: Ki), the Ki was over 10 µM. Besides, the solubility entry in series [3] is recorded as “Insoluble”.

Take `CCC(=O)Nc1nc(C)c(-c2cn(S(=O)(=O)c3cccc(F)c3)c3ccc(OC)cc23)[nH]1`: the Ki in series [4] (read-out: Ki) and in series [2] (read-out: Ki) was over 10 µM each time. The solubility entry in series [3] is reported as “Insoluble”.

`COc1ccc2c(c1)c(-c1[nH]c(NC(C)=O)nc1C)cn2S(=O)(=O)c1ccc2ccccc2c1`: the Ki in series [2] (read-out: Ki) was over 10 µM. The solubility result in series [3] is reported as “Insoluble”.

For the molecule `CC(=O)Nc1ncc(-c2cn(S(=O)(=O)c3ccccc3)c3ccccc23)[nH]1`, the Ki in series [4] (read-out: Ki) is over 10 µM. Also, the solubility entry in series [3] was “Insoluble”.

As for `COc1ccc2c(c1)c(-c1nc(N)sc1C)cn2S(=O)(=O)c1ccccc1`, in series [2] (read-out: Ki), the Ki turned out to be 2.46 µM. For the same molecule, the solubility entry in series [3] is given as “Insoluble”.

Turning to `COc1ccc2c(c1)c(-c1[nH]c(N)nc1C)cn2S(=O)(=O)c1cccc2ccccc12`, the Ki was over 10 µM in series [4] (read-out: Ki) and 1.66 µM in series [2] (read-out: Ki).

`CCc1nc(N)[nH]c1-c1cn(S(=O)(=O)c2ccccc2)c2ccccc12.Cl`: the Ki in series [2] (read-out: Ki) was determined as 0.107 µM. Besides, the solubility entry in series [3] was “Soluble”.

As for `CC(=O)N1CCCn2c1nc(C)c2-c1cn(S(=O)(=O)c2ccccc2)c2ccccc12`, the Ki in series [4] (read-out: Ki) and in series [2] (read-out: Ki) was over 10 µM each time. The solubility entry in series [3] was “Insoluble”.

For `Cl.Nc1ncc(-c2cn(S(=O)(=O)c3ccccc3)c3ccccc23)[nH]1`, the figures for the Ki in series [4] (read-out: Ki) and in series [2] (read-out: Ki) were 0.126 µM and 0.891 µM, respectively. Further, the solubility result in series [3] is recorded as “Soluble”.

With `COc1ccc2c(c1)c(-c1[nH]c(NC(C)=O)nc1C)cn2S(=O)(=O)c1cccc(F)c1`, the Ki in series [4] (read-out: Ki) and in series [2] (read-out: Ki) was over 10 µM each time. Further, in series [3], the solubility result is “Insoluble”.

`CCC(=O)Nc1nc(CC)c(-c2cn(S(=O)(=O)c3ccccc3)c3ccc(OC)cc23)[nH]1`: in series [3], the solubility entry is “Insoluble”.

As to `CC(=O)Nc1nc(C)c(-c2cn(S(=O)(=O)c3cccc4ccccc34)c3ccccc23)[nH]1`, the solubility result in series [3] is recorded as “Insoluble”.

For the molecule `COc1ccc2c(c1)c(-c1[nH]c(N)nc1C)cn2S(=O)(=O)c1ccccc1.Cl`, the inhibition constant (Ki) is over 10 µM in series [4] (read-out: Ki) and 0.676 µM in series [2] (read-out: Ki). In addition, in series [3], the solubility result was “Soluble”.

Consider `COc1ccc2c(c1)c(-c1cnc(NC(C)=O)[nH]1)cn2S(=O)(=O)c1ccccc1`, for which the inhibition constant (Ki) in series [4] (read-out: Ki) is over 10 µM. Further, the solubility result in series [3] is given as “Insoluble”.

As for `CCC(=O)Nc1nc(C)c(-c2cccc3c2ccn3S(=O)(=O)c2ccccc2)[nH]1`, the Ki in series [4] (read-out: Ki) and in series [2] (read-out: Ki) was over 10 µM throughout. Further, the solubility entry in series [3] was “Insoluble”.

On to `CCc1nc(N)[nH]c1-c1cn(S(=O)(=O)c2ccccc2)c2ccc(OC)cc12.Cl`, for which the Ki in series [4] (read-out: Ki) is over 10 µM; in series [2] (read-out: Ki) it was 0.661 µM. The solubility result in series [3] is on record as “Soluble”.

On to `COc1ccc2c(c1)c(-c1[nH]c3cccc[n+]3c1C)cn2S(=O)(=O)c1ccccc1.[Br-]`, for which, in series [2] (read-out: Ki), the Ki is over 10 µM. Besides, in series [3], the solubility entry is “Soluble”.

On to `CCC(=O)Nc1nc(C)c(-c2ccc3ccn(S(=O)(=O)c4ccccc4)c3c2)[nH]1`, for which the Ki in series [2] (read-out: Ki) came out at 7.41 µM. In addition, the solubility result in series [3] is “Insoluble”.

For `Cl.Nc1ncc(-c2cccc3c2ccn3S(=O)(=O)c2ccccc2)[nH]1`, the Ki in series [2] (read-out: Ki) amounted to 2.29 µM. Moreover, the solubility entry in series [3] is “Soluble”.

On to `COc1ccc2c(c1)c(-c1c(C)nc(N)n1CC(F)F)cn2S(=O)(=O)c1ccccc1`, for which the Ki entry is “Not Active” in series [4] (hek293); 3.24 µM in series [2] (read-out: Ki); 3.8 µM in series [5]; 0.157 µM in series [6]; “Not Active” in series [7] (hek293). Further, in series [3], the solubility result is “Insoluble”.

Consider `COc1ccc2c(c1)c(-c1nc(N)sc1C)cn2S(=O)(=O)c1ccc2ccccc2c1`, for which the solubility result in series [3] is recorded as “Insoluble”.

Regarding `COc1ccc2c(c1)c(-c1nc(N)sc1C)cn2S(=O)(=O)c1cccc2ccccc12`, the solubility entry in series [3] is recorded as “Insoluble”.

Consider `COc1ccc2c(c1)c(-c1[nH]c3nccc[n+]3c1C)cn2S(=O)(=O)c1ccccc1.[Br-]`, for which the Ki in series [4] (read-out: Ki) and in series [2] (read-out: Ki) was over 10 µM in each case. Also, in series [3], the solubility result is “Soluble”.

Take `COc1ccc2c(c1)c(-c1[nH]c(N)nc1C)cn2S(=O)(=O)c1ccc2ccccc2c1.Cl`: in series [2] (read-out: Ki), the Ki was determined as 1.05 µM. Moreover, in series [3], the solubility result is “Soluble”.

For `COc1ccc2c(c1)c(-c1[nH]c(NCc3ccccc3)nc1C)cn2S(=O)(=O)c1ccccc1`, the Ki result in series [4] (hek293) is “Not Active”. Further, in series [3], the solubility result was “Insoluble”.

Turning to `CC(=O)Nc1nc(C)c(-c2c(C)n(S(=O)(=O)c3ccccc3)c3ccccc23)[nH]1`, in series [4] (read-out: Ki), the Ki was over 10 µM. Moreover, the solubility result in series [3] was “Insoluble”.

Turning to `COc1ccc2c(c1)c(-c1[nH]c(NC(C)=O)nc1C)cn2S(=O)(=O)c1ccccc1`, the Ki in series [4] (read-out: Ki) and in series [2] (read-out: Ki) was over 10 µM throughout. For the same molecule, the solubility result in series [3] is reported as “Insoluble”.

Regarding `CCC(=O)Nc1nc(C)c(-c2cn(S(=O)(=O)c3ccc4ccccc4c3)c3ccc(OC)cc23)[nH]1`, the Ki in series [2] (read-out: Ki) was over 10 µM. Besides, the solubility entry in series [3] is recorded as “Insoluble”.

Take `Cc1sc(N)nc1-c1cn(S(=O)(=O)c2ccccc2)c2ccccc12`: the Ki result in series [4] (hek293) is “Not Active”. In series [3], the solubility entry was “Insoluble”.

In the case of `CC(=O)N1CCn2c1nc(C)c2-c1cn(S(=O)(=O)c2ccccc2)c2ccccc12`, the inhibitory constant (Ki) in series [4] (read-out: Ki) and in series [2] (read-out: Ki) was over 10 µM each time. Also, in series [3], the solubility result was “Insoluble”.

With `CCC(=O)Nc1nc(C)c(-c2cn(S(=O)(=O)c3cccc4ccccc34)c3ccc(OC)cc23)[nH]1`, the solubility result in series [3] is “Insoluble”.

Turning to `COc1ccc2c(c1)c(-c1[nH]c(N)nc1C)cn2S(=O)(=O)c1cccc(F)c1.Cl`, the inhibition constant Ki in series [4] (read-out: Ki) was over 10 µM; in series [2] (read-out: Ki), 1.12 µM. Also, the solubility entry in series [3] is “Soluble”.

`O=S(=O)(c1ccccc1)c1cnc2c(N3CCNCC3)cccc2c1` [INTEPIRDINE]: in series [1] (liver microsomes), the intrinsic clearance (microsomal CLint) was 6.6 µL/min/mg.

On to `COc1ccc2c(c1)c(-c1[nH]c(NC(=O)Cc3ccccc3)nc1C)cn2S(=O)(=O)c1ccccc1`, for which the Ki is over 10 µM in series [2] (read-out: Ki), over 10 µM in series [5], 0.003 µM in series [6] and over 10 µM in series [7] (read-out: Ki). In addition, in series [3], the solubility entry is recorded as “Insoluble”.

Take `COc1ccc2c(c1)c(-c1cnc(N)[nH]1)cn2S(=O)(=O)c1cccc(F)c1.Cl`: in series [3], the solubility entry is listed as “Soluble”.

On to `CCC(=O)Nc1nc(C)c(-c2cn(S(=O)(=O)c3cccc4ccccc34)c3ccccc23)[nH]1`, for which the inhibition constant (Ki) in series [2] (read-out: Ki) was over 10 µM. The solubility result in series [3] is reported as “Insoluble”.

For `COc1ccc2c(c1)c(-c1[nH]c(NCCc3ccccc3)nc1C)cn2S(=O)(=O)c1ccccc1`, the Ki result in series [4] (hek293) was “Not Active”; in series [2] (read-out: Ki) it was 1.91 µM; in series [5] it was 2.14 µM; in series [6] it was 0.083 µM; in series [7] (hek293), “Not Active”. For the same molecule, the solubility result in series [3] is given as “Insoluble”.

Regarding `CCc1nc(NC(C)=O)[nH]c1-c1cn(S(=O)(=O)c2ccccc2)c2ccc(OC)cc12`, the Ki in series [4] (read-out: Ki) and in series [2] (read-out: Ki) was over 10 µM throughout. In series [3], the solubility entry is on record as “Insoluble”.

With `Cc1sc(N)nc1-c1cn(S(=O)(=O)c2cccc3ccccc23)c2ccccc12`, the Ki entry in series [4] (hek293) and in series [2] was “Not Active” throughout. Further, in series [3], the solubility result is recorded as “Insoluble”.

Consider `COc1ccc2c(c1)c(-c1cnc(NC(C)=O)[nH]1)cn2S(=O)(=O)c1cccc(F)c1`, for which, in series [2] (read-out: Ki), the inhibition constant Ki was over 10 µM. In series [3], the solubility result was “Insoluble”.
